Source: PubChem
Bim-Mcl-1 = inhibitors of Bim peptide binding to Mcl-1, primary screen, biochemical, bead-based flow cytometry, multiplex | Bim peptide-Mcl-1 binding | inhibition, % at 10 µM | hit rate 0.1% among 190,000; in the data active = inhibition above about 40%;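 also: 0% = no compound tracer wells and 100% = peptide blocker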
Mcl1 Noxa PPI = Mcl-1/Noxa binding inhibitors, primary screen, biochemical, TR-FRET, 1536-well; inhibition, % at 21.7 µM; TR-FRET Mcl-1/Noxa peptide binding, 2 h; Induced myeloid leukemia cell differentiation protein Mcl-1 (Homo sapiens), Q07820; hit rate 1.5% among 220,000;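 active = compounds that cut the protein-peptide binding signal by more than 50% relative to plate controls in a single-dose test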;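 also: His-tagged Mcl-1 with rhodamine Noxa BH3 peptide and terbium anti-His antibody; 0% = Mcl-1 plus Noxa peptide wells and 100% = peptide-only wells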
RBBP9 inhibitor = human RBBP9 inhibitors, primary screen, biochemical, fluorescence polarization, FP-Rh probe, HTS | inhibition, % at 7.94 µM | hit rate 0.2% among 220,000 | recombinant RBBP9 | Serine hydrolase RBBP9 (Homo sapiens), O75884;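 active = inhibition above the campaign mean of all tested compounds plus 3 SD, cut at about 14% in these data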;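 also: plate controls were DMSO wells with RBBP9 for no effect and wells lacking RBBP9 protein for full effect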
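Test system: recombinant human RBBP9. Quantity: 2.5 µM RBBP9 dispensing solution, before mixing. Detection: FP readout at 525/598 nm. Reagent: Serine-hydrolase probe FP-Rh, 375 nM pre-mixing. Measure: % inhibition. Control set: DMSO-treated enzyme wells and wells lacking RBBP9. Buffer or medium: Tris-NaCl-Pluronic buffer, pH 8.0. Times: preincubation 30 min plus labeling 45 min at 25 °C.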
EBV gp42 inh = Epstein-Barr virus gp42 inhibitors, primary screen, biochemical, uHTS, fluorescence polarization. hit rate 0.42% among 220,000. inhibition, % (tested at 21.74 µM). AID 1085, 2008. Glycoprotein 42 (Epstein-Barr virus (strain AG876)), Q1HVG2. Fluorescence polarization binding assay, mP read-out; in the data active = inhibition above about 50%
Target sequence (Q1HVG2 whole entry, looked up): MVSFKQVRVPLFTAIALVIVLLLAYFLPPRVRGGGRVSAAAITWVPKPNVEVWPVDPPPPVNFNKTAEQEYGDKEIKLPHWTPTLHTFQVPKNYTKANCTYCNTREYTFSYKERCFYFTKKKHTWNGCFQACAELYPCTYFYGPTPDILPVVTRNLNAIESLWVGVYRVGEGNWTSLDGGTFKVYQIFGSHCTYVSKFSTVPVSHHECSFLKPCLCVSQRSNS
MCL1-BIM inh = inhibitors of MCL1 binding to BIM-BH3, primary screen, biochemical, fluorescence polarization; hit rate 0.68% among 320,000; AID 2057, 2009; Induced myeloid leukemia cell differentiation protein Mcl-1 (Homo sapiens), Q07820; inhibition, % at 10.9 µM; GST-MCL1 / FITC-Bim-BH3 fluorescence polarization;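 active = inhibition above the mean inhibition of all tested compounds plus 3 SD, set per campaign, cut at about 40% in these data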;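 also: 0% = DMSO wells and 100% = unlabeled Bim-BH3 peptide control; higher means more loss of mP so more displacement of Bim peptide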
Mcl1-Bid inh = Mcl-1/Bid binding inhibitors, primary screen, biochemical, TR-FRET, 1536-well. TR-FRET Mcl-1/Bid-Dy647 peptide binding. AID 1021, 2008. inhibition, % at 21.7 µM. hit rate 0.97% among 220,000. Induced myeloid leukemia cell differentiation protein Mcl-1 (Homo sapiens), Q07820;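 active = compounds that cut the binding signal by more than half at the single screening dose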;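 also: His-tagged Mcl-1 with europium anti-His antibody binding Bid BH3 peptide; 0% = Mcl-1 plus peptide wells and 100% = peptide-only wells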
BCLXL inh confirm = Bcl-xL inhibitors blocking Bim BH3 binding, confirmation, counter-screen for MCL1 inhibitor project, biochemical, fluorescence polarization; shares compounds with MCL1-BIM inh; GST-Bcl-xL / FITC-Bim BH3 peptide FP binding; inhibition, % at 10.9 µM; hit rate 54% among 1,700; AID 2166, 2009;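 active = inhibition above a cutoff equal to the mean inhibition of all tested compounds plus 3 SD, cut at about 30% in these data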;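 also: 0% = DMSO wells and 100% = unlabeled Bim BH3 control peptide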
Target sequence (Q07817 whole entry, looked up): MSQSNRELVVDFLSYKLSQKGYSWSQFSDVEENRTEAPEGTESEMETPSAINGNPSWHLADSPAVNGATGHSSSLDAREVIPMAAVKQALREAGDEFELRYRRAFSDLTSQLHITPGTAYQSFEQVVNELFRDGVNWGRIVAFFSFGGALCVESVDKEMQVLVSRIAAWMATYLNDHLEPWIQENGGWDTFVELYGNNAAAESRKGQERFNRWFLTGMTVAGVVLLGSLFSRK
MCL1 BIM confirm = inhibitors of MCL1 binding to BIM-BH3, confirmation, biochemical, fluorescence polarization, triplicate; shares compounds with MCL1-BIM inh; GST-MCL1 / FITC-Bim-BH3 fluorescence polarization; inhibition, % at 10.9 µM; hit rate 61% among 1,700; AID 2168, 2009;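 active = inhibition above the average of all tested compounds plus 3 SD, cut at about 40% in these data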;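 also: 0% = DMSO wells and 100% = unlabeled Bim-BH3 control peptide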
Active calls of the source: *; / = no result shown. Only some compounds are listed: those with a hit (about 2.2% of all), similar ones and a draw of the others.

SMILES | Bim-Mcl-1 | Mcl1 Noxa PPI | RBBP9 inhibitor | EBV gp42 inh | MCL1-BIM inh | Mcl1-Bid inh | BCLXL inh confirm | MCL1 BIM confirm
CCCOP(=O)(c1ccc(N(C)C)cc1)C(O)c1ccc(Br)cc1 (configuration not stated) | / | / | / | / | -8 | / | / | /
CCCn1c(/C=C/c2cc[n+](C)cc2)nc2ccccc21 | / | / | / | / | 72* | / | 53* | 56*
O=C(Nc1ccc([N+](=O)[O-])cc1)c1ccc(S(=O)(=O)N2CCCC2)cc1 | / | / | / | / | 58* | / | 0 | 8
CCn1ccc(C(=O)Nc2ccc3c(c2)CCC3)n1 | / | / | / | / | 5 | / | / | /
CC1C(=O)N2CCCc3cc(NC(=O)C(=O)NCc4ccccn4)cc1c32 (configuration not stated) | / | / | / | / | 5 | / | / | /
CN1C(=O)/C(=C/c2ccc(-c3ccccc3[N+](=O)[O-])o2)SC1=Nc1ccc(Cl)c(C(=O)O)c1 | 47* | 108* | 0 | -3 | 74* | 34 | 23 | 40
COC(=O)c1ccc(COc2ccccc2/C=N/Nc2cccc(C(=O)O)c2)cc1 | -1 | 11 | -5 | -8 | / | -45 | / | /
COc1ccc(NC(=O)CSc2nc3ncccc3[nH]2)cc1OC | -1 | 25 | 3 | 1 | 2 | 11 | / | /
Cc1nn(CCC(=O)O)c2nc(-c3cccnc3)cc(C(F)(F)F)c12 | 0 | 25 | -6 | -15 | -5 | 45 | / | /
COc1cc2ccccc2cc1C(=O)OCC(=O)c1c(N)n(C)c(=O)n(C)c1=O | / | / | / | / | -11 | / | / | /
O=C1C=C(O)c2c(O)cc(O)c(O)c2C1=O | / | / | / | / | 95* | / | 27 | 97*
COCCNC(=O)c1cccc(OC2CCN(Cc3ccc(F)c(OC)c3)CC2)c1 | / | / | / | / | 1 | / | / | /
COCCNc1nnc(SCC(=O)NNC(=O)c2ccc([N+](=O)[O-])cc2)s1 | / | / | / | / | 75* | / | -3 | 7
O=[N+]([O-])c1ccc(/C=C/C2=NN(c3ccccc3)C(c3ccco3)C2)cc1 (configuration not stated) | / | 4 | -14 | -22 | 67* | -13 | 93* | 109*
CCOc1ccc(NC(=O)c2ccccc2C(=O)c2ccccc2)cc1OCC | / | / | / | / | 12 | / | / | /
CN1/C(=C\C=N\NC(=O)c2ccc(O)cc2)C(C)(C)c2ccccc21 | -4 | -3 | -9 | -7 | 47* | -98 | -15 | -28
CN1CCc2cc3c(c4c2[C@H]1[C@H](O)c1ccccc1-4)OCO3 | 3 | 35 | -3 | 59* | 124* | -5 | 61* | 80*
CN1CCC(N(C)S(=O)(=O)c2ccc(C(C)(C)C)cc2)CC1 | / | / | / | / | -1 | / | / | /
Cc1ccc(/C=C2/NC(=O)N(Cc3ccccc3)C2=O)o1 | 2 | 45 | 7 | -50 | 49* | -27 | -48 | -83
COC(=O)CCC(=O)OC1(C)C(=O)C=C2C=C(C3CC3)N(c3ccc(CO)cc3)C=C2C1=O (configuration not stated) | / | / | / | / | 94* | / | 46* | 64*
CC(=O)c1ccc(N2CCN(C(=O)c3c(-c4ccccc4Cl)noc3C)CC2)cc1 | / | / | / | / | 0 | / | / | /
Cc1ccc(C2Nc3ccccc3NC3=C2C(=O)CC(C)(C)C3)c(O)c1 (configuration not stated) | / | / | / | / | 52* | / | 67* | 94*
O=[N+]([O-])c1cc(CN2CCN(c3cccc(C(F)(F)F)c3)CC2)c2cccnc2c1O | 0 | -13 | -11 | -7 | 10 | -3 | / | /
